# From publication PMC8245904 (Acta Pharmaceutica Sinica. B, 2021)
# Read-outs that look alike come from different tables or passages of the source.
# Tests used:
# [1] = cited from earlier work
# [2] = blood-to-lumen jejunal 51Cr-EDTA clearance; type: in vivo; conditions: hypotonic perfusate (100 mOsm) with lidocaine, rat SPIP, test vs control period
# In short: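 Male Wistar Han rats (299–395 g) anaesthetised with inactin (180 mg/kg i.p., 5% w/v), body temperature held at 37.5 ± 0.5 °C, arterial pressure monitored. The proximal jejunal segment (about 10 cm) was single-pass perfused at 0.2 mL/min at 37 °C. A 30-min PBS stabilisation reached steady plasma 51Cr-EDTA. Then came 60 min of isotonic pH 7.4 control buffer holding both peptides, followed by 75 min of hypotonic (100 mOsm) perfusate with lidocaine 1 mg/mL. Clearance was computed as blood-to-lumen 51Cr-EDTA transport per 100 g wet jejunal tissue, expressed as the ratio of mean test-period (60 min) to mean control-period (45 min) values. n = 6 rats.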
# [3] = Pefabloc SC at 0.3 mg/mL, in rat; cited from earlier work
# [4] = rat single-pass intestinal perfusion; type: in vivo; conditions: with EDTA at 1 mg/mL or the two hypotonic (100 mOsm) perfusion solutions with or without lidocaine; rat SPIP, n = 6
# [5] = ref 22 (enalaprilat), ref 23 (hexarelin); cited from earlier work
# [6] = cited from earlier work; for basal permeability: recent rat SPIP study with transcellular PEs; for effect of transcellular PEs on jejunal permeability: sodium dodecyl sulfate (SDS) and caprate, rat SPIP in vivo
# [7] = compatibility/stability of study drugs in perfusion solution; type: physicochemical; conditions: solution pH 6.5, 37 °C; for concentration in perfusion solution, after: after 4 h; for concentration in perfusion solution, before: before 4 h
# [8] = n-octanol-water coefficient; ref 22 (enalaprilat), ref 23 (hexarelin); cited from earlier work
# [9] = dissociation constant; cited from earlier work
"concentration in perfusion solution, after [7] [µM]","concentration in perfusion solution, before [7] [µM]",Molecule,HBA (hydrogen bond acceptor) [5],HBD (hydrogen bond donor) [5],basal permeability [6],effect of transcellular PEs on jejunal permeability [6],LogP [8],also measured
,,desmopressin,,,,,,bioavailability of the given oral dose [1]: 0.1%
,,semaglutide,,,,,,terminal half-life in plasma [1]: ~1 week; bioavailability of the given oral dose ([1]; with SNAC): 0.4%–1.0
,,"O=C([O-])CN(CCN(CC(=O)[O-])CC(=O)[O-])CC(=O)[O-].[51Cr+3] [51Cr-EDTA, ^51chromium-labeled EDTA]",,,,,,increase in CLCr-EDTA (permeability) [2]: 15 fold
,,Cl.NCCc1ccc(S(=O)(=O)F)cc1 [Pefabloc SC],,,,,,inhibition of the intestinal degradation of hexarelin [3]: completely inhibits
33.9,29.9,Hexarelin,9,11,0.0019 ± 0.0013 × 10^−4 cm/s,unaffected,0.73,Peff ratio (baseline vs. test) [4]: no increase; PSA (polar surface area) [5]: 300
84.8,83.9,C[C@H](N[C@@H](CCc1ccccc1)C(=O)O)C(=O)N1CCC[C@H]1C(=O)O [Enalaprilat],6,3,0.013 ± 0.009 × 10^−4 cm/s,substantially increased,−0.13,"pKa (footnote a, Acid) [9]: 7.84; pKa (footnote b, Base) [9]: 3.17"
